Experimental findings from ChEMBL document CHEMBL4251624, “Synthesis of podophyllotoxin linked β-carboline congeners as potential anticancer agents and DNA topoisomerase II inhibitors” (Eur J Med Chem, 2018) are described below.

For assay [1], the system named is A549. Nature of the assay: Cytotoxicity against human A549 cells after 48 hrs by MTT assay. Type of assay: functional, cell-based. As to conditions: A549, 48 h. The method, boiled down:
(§1)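 MTT assay. Cells seeded at 1×10^4 per well in DMEM or MEM with 10% FBS and grown 24 h at 37 °C under CO2. Compounds added for 48 h, then MTT (5 mg/mL stock) for 4 h. Formazan dissolved in DMSO and read at 570 nm. IC50 is the average of three independent experiments.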

The test system of assay [2] is DU-145. Briefly: Cytotoxicity against human DU145 cells after 48 hrs by MTT assay. The class given is functional, cell-based. As to conditions: DU-145, 48 h. The method, boiled down:
as §1
(Tetrazolium assays rely on reduction of a dye to a coloured formazan, in cell work by metabolically active cells.)

The test system of assay [3] is MDA-MB-231. Nature of the assay: Cytotoxicity against human MDA-MB-231 cells after 48 hrs by MTT assay. The class given is functional, cell-based. As to conditions: MDA-MB-231, 48 h. The essentials:
as §1

Assay [4] deals with HT-29. Briefly: Cytotoxicity against human HT-29 cells after 48 hrs by MTT assay. Type of assay: functional, cell-based. As to conditions: HT-29, 48 h. The essentials: as §1
Assay [5] relates to HeLa. Nature of the assay: Cytotoxicity against human HeLa cells after 48 hrs by MTT assay. Type of assay: functional, cell-based. The method, boiled down: as §1
Assay [6] deals with HEK293. Nature of the assay: Cytotoxicity against HEK293 cells after 48 hrs by MTT assay. The class given is cell-based. As to conditions: Homo sapiens, HEK293, 48 h. The method, boiled down:
as §1

SMILES strings stand for the structures.

A word on the IC50: it is the concentration that gives 50% inhibition. Regarding `COc1cc([C@@H]2c3cc4c(cc3[C@@H](NC(=O)c3cc5c([nH]c6ccccc65)c(-c5ccc6c(c5)OCO6)n3)[C@H]3COC(=O)[C@H]23)OCO4)cc(OC)c1OC`, the IC50 came out at 21.8 µM in assay [1]; 14.5 µM in assay [2]; 34.3 µM in assay [3]; 30.6 µM in assay [4]; 15.3 µM in assay [5]; 70.6 µM in assay [6].
For the molecule `COc1cc([C@@H]2c3cc4c(cc3[C@@H](NC(=O)c3cc5c([nH]c6ccccc65)c(-c5ccc(F)cc5)n3)[C@H]3COC(=O)[C@H]23)OCO4)cc(OC)c1OC`, the IC50 in assay [1] is 10.2 µM; in assay [2] it was 5.07 µM; in assay [3] it was 10.7 µM; in assay [4], 11.5 µM; in assay [5], 15.5 µM; in assay [6], 109 µM.
As to `COc1cc([C@@H]2c3cc4c(cc3[C@@H](NC(=O)c3cc5c([nH]c6ccccc65)c(-c5ccc(C)cc5)n3)[C@H]3COC(=O)[C@H]23)OCO4)cc(OC)c1OC`, the 50% inhibitory concentration (IC50) in assay [1] came to 16.8 µM; in assay [2], 8.74 µM; in assay [3], 16.4 µM; in assay [4] it was 20 µM; in assay [5], 9.77 µM; in assay [6] it was 59.4 µM.
Regarding `COc1cc([C@@H]2c3cc4c(cc3[C@@H](NC(=O)c3cc5c([nH]c6ccccc65)c(-c5ccc(C(F)(F)F)cc5)n3)[C@H]3COC(=O)[C@H]23)OCO4)cc(OC)c1OC`, the IC50 in assay [1] is 34.1 µM; in assay [2] it was 24.8 µM; in assay [3], 75.9 µM; in assay [4], 46.5 µM; in assay [5], 32.1 µM; in assay [6], 63 µM.
Regarding `COc1cc([C@@H]2c3cc4c(cc3[C@@H](NC(=O)c3cc5c([nH]c6ccccc65)c(-c5cccnc5)n3)[C@H]3COC(=O)[C@H]23)OCO4)cc(OC)c1OC`, the IC50 in assay [1] is 2.55 µM; in assay [2] it was 1.98 µM; in assay [3], 3.05 µM; in assay [4], 6.36 µM; in assay [5] it was 4.72 µM; in assay [6] it was 84.3 µM.
As for `COc1cc([C@@H]2c3cc4c(cc3[C@@H](NC(=O)c3cc5c([nH]c6ccccc65)c(-c5cccc6ccccc56)n3)[C@H]3COC(=O)[C@H]23)OCO4)cc(OC)c1OC`, the half-maximal inhibitory concentration (IC50) worked out at 56.9 µM in assay [1]; 22 µM in assay [2]; 27.9 µM in assay [3]; 23 µM in assay [4]; 33 µM in assay [5]; 77.3 µM in assay [6].
Turning to `COc1cc([C@@H]2c3cc4c(cc3[C@H](O)[C@H]3COC(=O)[C@H]23)OCO4)cc(OC)c1OC` [PODOFILOX], the half-inhibitory concentration (IC50) is 3.11 µM in assay [2], 9.76 µM in assay [3], 2.99 µM in assay [4] and 3.04 µM in assay [5].
For the molecule `COc1cc([C@@H]2c3cc4c(cc3[C@@H](NC(=O)c3cc5c([nH]c6ccccc65)c(-c5ccc(Cl)cc5)n3)[C@H]3COC(=O)[C@H]23)OCO4)cc(OC)c1OC`, the concentration for half-maximal inhibition (IC50) was 3.98 µM in assay [1]; 2.65 µM in assay [2]; 3.87 µM in assay [3]; 5.77 µM in assay [4]; 6.61 µM in assay [5]; 58.9 µM in assay [6].
Take `COc1cc([C@@H]2c3cc4c(cc3[C@@H](NC(=O)c3cc5c([nH]c6ccccc65)c(-c5cccc(Oc6ccccc6)c5)n3)[C@H]3COC(=O)[C@H]23)OCO4)cc(OC)c1OC`: the half-maximal inhibitory concentration (IC50) amounted to 5.19 µM in assay [1]; 3.17 µM in assay [2]; 7.52 µM in assay [3]; 10.3 µM in assay [4]; 11.2 µM in assay [5]; 102 µM in assay [6].
As to `COc1cccc2c1C(=O)c1c(O)c3c(c(O)c1C2=O)C[C@@](O)(C(=O)CO)C[C@@H]3O[C@H]1C[C@H](N)[C@H](O)[C@H](C)O1` [DOXORUBICIN], the concentration for half-maximal inhibition (IC50) in assay [1] was 1.68 µM; in assay [2], 1.86 µM; in assay [3], 1.32 µM; in assay [4], 1.41 µM.
